Screening results as filed in PubChem BioAssay.
Only some compounds are listed: those with a hit (about 2.3% of all), similar ones and a draw of the others.
Mcl1-Noxa inh – disrupts binding of human Mcl-1 to Noxa peptide. TR-FRET Mcl-1/Noxa peptide binding, 2 h. AID 1022. 220,000 tested, 1.5% active. inhibition, % at 21.7 µM;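 active = compounds that cut the protein-peptide binding signal by more than 50% relative to plate controls in a single-dose test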;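 also: His-tagged Mcl-1 with rhodamine Noxa BH3 peptide and terbium anti-His antibody; 0% = Mcl-1 plus Noxa peptide wells and 100% = peptide-only wells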
Target sequence (Q07820 whole entry, looked up): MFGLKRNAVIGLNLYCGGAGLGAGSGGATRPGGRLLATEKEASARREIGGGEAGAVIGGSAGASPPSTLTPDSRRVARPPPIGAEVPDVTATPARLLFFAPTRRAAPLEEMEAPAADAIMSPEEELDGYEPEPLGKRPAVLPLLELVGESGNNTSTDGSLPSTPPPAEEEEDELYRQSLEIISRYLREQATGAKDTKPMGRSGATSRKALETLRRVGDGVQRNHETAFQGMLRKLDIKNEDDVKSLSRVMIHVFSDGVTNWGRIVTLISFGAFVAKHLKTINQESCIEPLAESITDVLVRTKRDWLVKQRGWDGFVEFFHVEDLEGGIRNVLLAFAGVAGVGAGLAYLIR
DSG3 Ab inh – human desmoglein-3 autoantibody binding inhibition; P32926; DSG3-coupled beads, scFv-anti-DSG3-GFP binding, flow cytometry; hits give low values; binding (percent of control), % at 10 µM; 310,000 tested, 0.48% active; AID 588358;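 active = binding more than 3 SD below its plate's average and above zero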;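 also: hits lower antibody fragment binding to DSG3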
MCL1-BIM inh – disrupts human MCL1 binding to BIM-BH3 peptide; Q07820; GST-MCL1 / FITC-Bim-BH3 fluorescence polarization; inhibition, % at 10.9 µM; 320,000 tested, 0.68% active;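 active = inhibition above the mean inhibition of all tested compounds plus 3 SD, set per campaign, cut at about 40% in these data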;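 also: 0% = DMSO wells and 100% = unlabeled Bim-BH3 peptide control; higher means more loss of mP so more displacement of Bim peptide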
T cell modulator – T cell immune modulators affecting CD8 T cell-vesicle binding; 330,000 tested, 0.068% active; 2C CD8+ T cell-vesicle binding, flow cytometry; hits give low values; response (vesicle binding), % at 7 µM; AID 2052;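 active = response, share of CD8 T cells binding vesicles, and their 90th percentile fluorescence all below set limits, cut at about 80% in these data, passing the limit was not always enough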;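 also: values below 100% mean blocked vesicle binding to the CD8+ T cells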
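Test system: purified 2C TCR transgenic mouse naive CD8+ T cells. Probe or stimulus: QL9-peptide-loaded Drosophila micro-vesicles bearing Ld, ICAM-1 and B7-1. Incubation: binding step 1.5 h, 37 °C, antibody labelling 20 min, ice. Measured by: flow cytometry of vesicle-bound cells.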
Mcl1-Bid inh – disrupts binding of human Mcl-1 to Bid peptide; Q07820; TR-FRET Mcl-1/Bid-Dy647 peptide binding, 1536-well; inhibition, % at 21.7 µM; 220,000 tested, 0.97% active; AID 1021;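 active = compounds that cut the binding signal by more than half at the single screening dose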;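 also: His-tagged Mcl-1 with europium anti-His antibody binding Bid BH3 peptide; 0% = Mcl-1 plus peptide wells and 100% = peptide-only wells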
Mcl-1 Bim block – inhibitors of Bim-Mcl-1 interaction, human | Q07820 | Bead-based flow cytometry, Bim peptide-Mcl-1 binding | inhibition, % at 10 µM | 190,000 tested, 0.1% active | AID 1009; in the data active = inhibition above about 40%;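 also: 0% = no compound tracer wells and 100% = peptide blocker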
BCLXL inh confirm – Bcl-xL (human) inhibition, MCL1 counter-screen confirmation; shares compounds with MCL1-BIM inh; GST-Bcl-xL / FITC-Bim BH3 peptide FP binding; inhibition, % at 10.9 µM; 1,700 tested, 54% active; AID 2166;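 active = inhibition above a cutoff equal to the mean inhibition of all tested compounds plus 3 SD, cut at about 30% in these data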;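 also: 0% = DMSO wells and 100% = unlabeled Bim BH3 control peptide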
Target sequence (Q07817 whole entry, looked up): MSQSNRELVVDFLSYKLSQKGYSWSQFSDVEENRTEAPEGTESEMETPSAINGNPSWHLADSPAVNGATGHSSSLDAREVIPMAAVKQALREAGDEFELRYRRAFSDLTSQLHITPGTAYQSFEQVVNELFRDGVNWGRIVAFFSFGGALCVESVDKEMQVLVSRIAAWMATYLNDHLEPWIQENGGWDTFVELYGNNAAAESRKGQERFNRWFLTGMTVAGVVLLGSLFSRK
MCL1 inh confirm – confirmation of human MCL1 and BIM-BH3 interaction inhibitors. GST-MCL1 / FITC-Bim-BH3 fluorescence polarization. 1,700 tested, 61% active. shares compounds with MCL1-BIM inh. AID 2168. inhibition, % at 10.9 µM;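 active = inhibition above the average of all tested compounds plus 3 SD, cut at about 40% in these data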;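 also: 0% = DMSO wells and 100% = unlabeled Bim-BH3 control peptide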
* hit, by the source's call; i = inactive; / = not tested or not shown; + = active, no number.

SMILES	Mcl1-Noxa inh	DSG3 Ab inh	MCL1-BIM inh	T cell modulator	Mcl1-Bid inh	Mcl-1 Bim block	BCLXL inh confirm	MCL1 inh confirm
O=C(N/N=C/c1ccncc1)c1cccc(S(=O)(=O)Nc2ccc(Cl)cc2)c1	3	97	52*	305	79*	/	-1	74*
O=C1C=C(NNC(=O)c2cccnc2)CC(c2ccco2)C1 (stereo not given)	12	100	54*	289	-17	-2	13	14
CC(=O)Nc1nnc(S(N)(=O)=O)s1	15	108	-1	569	9	0	/	/
COc1ccc(C(=O)N2CCOC2CNC(=O)C(=O)NCc2ccccn2)cc1 (stereo not given)	/	101	/	/	/	/	/	/
CCCCn1cnc2c(SCc3ccc(Br)cc3)nc(N)nc21	/	94	/	/	/	/	/	/
O=c1[nH]c(CSc2nnc3ccccn23)nc2ccccc12	1	/	8	152	-30	-1	/	/
CC(C)=C(NC(=O)c1ccccc1Cl)C(=O)NCCc1nc2ccccc2[nH]1	/	99	/	/	/	/	/	/
CC(C)c1nnc(N2C(=O)C(O)=C(C(=O)c3cccs3)C2c2ccccc2)s1 (stereo not given)	11	161	/	/	-31	-4	/	/
c1csc(C2Nc3cccc4cccc(c34)N2)c1	/	79	62*	254	-13	0	25	22
CCOC(=O)CN(C(=O)c1snc(C(N)=O)c1N)C(C(=O)NCCC(C)C)c1ccc(C)cc1 (stereo not given)	/	98	/	/	/	/	/	/
Cc1ccc(/C=N/n2cnc3sc(-c4ccccc4)cc3c2=O)o1	13	106	67*	546	6	0	8	12
O=C(CCn1nc(-c2ccccc2)c2ccccc2c1=O)Nc1cccnc1	-6	81	6	166	-21	-1	/	/
c1ccc(C2Nc3cccc4cccc(c34)N2)cc1	/	115	52*	290	/	/	40*	55*
CN(CCC#N)C(=O)COC(=O)c1c2c(nc3ccccc13)/C(=C/c1ccco1)CC2	85*	83	67*	673	63*	22	40*	48*
COC(=O)C1=C(C)NC(=O)/C1=C\N(C)C	13	100	105*	205	-44	0	8	8
CC1(OC(=O)c2cnc3ccccc3n2)C(=O)C=C2C=C(C3CC3)OC=C2C1=O (stereo not given)	/	/	130*	529	/	/	81*	117*
O=C1NC(=S)N/C1=C/c1cc2c(cc1[N+](=O)[O-])OCO2	/	110	67*	600	/	/	10	14
O=C(Nc1ccc(Nc2ccncc2)cc1)c1ccc(Nc2ccnc3ccc([N+](=O)[O-])cc23)cc1[N+](=O)[O-]	80*	83	43*	70	90*	/	13	27
CC1=CC(=O)c2c(O)ccc(O)c2C1=O	96*	/	138*	195	99*	23	102*	142*
COc1cc(/C=C2\SC(=O)NC2=O)ccc1Oc1ccc([N+](=O)[O-])cn1	-4	119	4	741	-10	/	/	/
Cc1oc(/N=C/c2ccccc2O)c(C#N)c1C	/	105	9	271	-20	-3	/	/
CCC(=O)OC1(C)C(=O)C=C2C=C(C3CC3)OC=C2C1=O (stereo not given)	/	101	63*	/	/	/	25	31
Oc1ccc(N=C/C=C/c2cccc(Br)c2)cc1-c1nc2ccccc2s1	62*	75	50*	663	-69	-2	18	18
CNC(=S)Nc1cccc(S(=O)(=O)NCc2ccco2)c1	/	93	/	295	/	/	/	/
CC(C)Sc1nc(N2CCOCC2)c2c(c1C#N)CC(C)(C)N(C)C2	14	113	50*	248	-14	0	22	36
SMILES	Mcl1-Noxa inh	DSG3 Ab inh	MCL1-BIM inh	T cell modulator	Mcl1-Bid inh	Mcl-1 Bim block	BCLXL inh confirm	MCL1 inh confirm
Cc1cc(C)cc(NC(=O)COc2coc(CN3CCc4ccccc4C3)cc2=O)c1	/	101	-15	163	/	/	/	/
O=C(O)c1ccccc1NS(=O)(=O)c1ccc(NN=Cc2ccccc2F)c([N+](=O)[O-])c1	/	/	/	540	/	/	/	/
COc1ccccc1CNC(=O)COC(=O)c1cc(-c2ccco2)nc2ccccc12	92*	97	72*	271	32	3	35*	71*
CC(Cc1ccccc1)C(=O)Nc1ccc(Br)cc1 (stereo not given)	/	102	-3	397	/	/	/	/
Cc1cc(C2(O)C(=O)Nc3ccccc32)ccc1F (stereo not given)	/	88	79*	170	/	/	14	24
Cc1cc(NC(=O)Cc2cccs2)no1	102*	/	62*	284	32	1	19	69*
COc1cc(NS(=O)(=O)c2ccc(NC(C)=O)cc2)nc(OC)n1	9	98	-10	159	5	-4	/	/
Nc1ccc(N)c(C(=O)O)c1	92*	51*	101*	72	98*	/	72*	112*
COC(=O)CCCCC1SCC(NC(=O)OC)C1NC(=O)OC (stereo not given)	-1	104	49*	269	-26	0	5	2
COc1ccc(CCNC(=O)c2c[nH]c3ccc(F)cc3c2=O)cc1OC	/	99	-5	264	/	/	/	/
COc1cccc(/C=N/Nc2ccc([N+](=O)[O-])cc2)c1O	/	96	-47	166	/	/	/	/
CCCCN(C(=O)CN1CC(C)OC(C)C1)c1c(N)n(CC(C)C)c(=O)[nH]c1=O (stereo not given)	18	97	-18	265	-17	-4	/	/
CC(C)c1ccc(/C=C2\Oc3c(ccc(O)c3CN3CCN(C)CC3)C2=O)cc1	4	99	36	375	-24	1	/	/
COc1ccc(C2C=C(c3ccc(Br)s3)Nc3ncnn32)cc1OC (stereo not given)	-6	/	+	210	-58	1	140*	161*
O=C(Nc1ccc2nc(-c3cccs3)c(-c3cccs3)nc2c1)N1CCOCC1	12	100	9	326	-2	3	/	/
N#Cc1c(NC(=O)c2ccco2)sc2c1CCC2	/	98	56*	264	/	/	25	36
COc1ccc(S(=O)(=O)Nc2ccc(F)cc2F)cc1C(=O)N1CCOCC1	/	104	-3	509	/	/	/	/
